Most compounds without a hit are left out; they make up all but 3.7% or so of the library.
DENV2 CPE: inhibitors of DENV2 cytopathic effect; CPE inhibition, % at 9.99 µM; DENV2-infected cells, cytopathic effect rescue, plate reader; hit rate 1.7% among 350,000; AID 651640; in the data active = CPE inhibition above about 20%, passing the limit was not always enough; inconclusive = no clear call, values can overlap the other calls; tested in BHK-21 cells;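 also: 0% = median of neutral control wells and 100% = median of positive control wells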
F508del corr: correctors of CFTR F508del function in bronchial epithelial cells | hit rate 0.36% among 350,000 | activity (quench increase), % at 7.58 µM | CFBE cells, YFP halide quenching; stimulated with forskolin plus potentiator P3; % fluorescence drop versus neutral controls | AID 720511;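 active = mean added fluorescence quench of at least 8% versus neutral control, with both replicates also reaching 8%; inconclusive = only one of the mean or replicate conditions met; inactive = mean below 8% and not both replicates reaching 8%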;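 also: cells transiently co-express mutant CFTR-F508del with the halide-sensitive YFP; corrector assay measuring rescue of mutant channel to the surface after 24 h compound exposure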
FGF22 binding: FGF22 (human) thermal shift binding. Q9HCT0. recombinant FGF22 thermal shift, SYPRO orange fluorescence; percent of sucrose octasulfate shift, DMSO zero. activity (Tm shift, normalised), % at 9.99 µM. hit rate 1.5% among 340,000;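 active = mean Tm shift, scaled 0 neutral to 100 positive control, at about 1.3% or above, every replicate too, limit read from the data; inconclusive = no clear call, values can overlap the other calls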
ERAP1 HTS inh: ERAP1 (human) enzyme inhibition; Q9NZ08; recombinant ERAP1, Leu-AMC fluorescence, 60 min; inhibition, % at 10.7 µM; hit rate 0.15% among 340,000;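 active = mean replicate inhibition of at least 30%, or all replicates individually reaching that 30% level; inactive = mean below 30% and not every replicate reaching it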;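 also: 0% = neutral control wells and 100% = L-leucinethiol positive control wells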
Target sequence (Q9NZ08 whole entry, looked up): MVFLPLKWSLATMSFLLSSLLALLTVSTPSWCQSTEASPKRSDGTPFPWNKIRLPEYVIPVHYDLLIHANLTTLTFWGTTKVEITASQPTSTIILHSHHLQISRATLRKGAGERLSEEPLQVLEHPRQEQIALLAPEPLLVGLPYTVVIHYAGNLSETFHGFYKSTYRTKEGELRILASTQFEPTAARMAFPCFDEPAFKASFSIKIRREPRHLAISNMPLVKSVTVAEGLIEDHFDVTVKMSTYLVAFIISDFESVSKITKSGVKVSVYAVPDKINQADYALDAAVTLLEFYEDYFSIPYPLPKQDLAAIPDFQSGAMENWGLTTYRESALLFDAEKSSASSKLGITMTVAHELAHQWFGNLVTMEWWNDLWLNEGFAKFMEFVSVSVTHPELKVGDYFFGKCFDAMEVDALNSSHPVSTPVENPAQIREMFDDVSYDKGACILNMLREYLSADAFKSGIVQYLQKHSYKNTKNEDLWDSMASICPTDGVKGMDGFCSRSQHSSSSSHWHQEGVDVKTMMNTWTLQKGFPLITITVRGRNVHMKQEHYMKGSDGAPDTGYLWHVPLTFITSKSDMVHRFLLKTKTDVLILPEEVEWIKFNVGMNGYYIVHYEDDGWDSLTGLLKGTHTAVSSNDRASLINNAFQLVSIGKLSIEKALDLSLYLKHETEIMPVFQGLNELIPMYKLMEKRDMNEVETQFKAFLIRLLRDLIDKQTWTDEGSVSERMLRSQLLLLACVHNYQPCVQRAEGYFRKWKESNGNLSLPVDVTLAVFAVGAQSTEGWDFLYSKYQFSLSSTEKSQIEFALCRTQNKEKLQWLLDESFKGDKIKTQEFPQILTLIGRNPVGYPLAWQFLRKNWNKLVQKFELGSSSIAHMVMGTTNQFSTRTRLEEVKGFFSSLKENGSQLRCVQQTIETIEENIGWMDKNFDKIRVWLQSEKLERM
E-selectin induc: induces E-selectin expression in human endothelial cells; P16581; HUVEC E-selectin immunofluorescence imaging; normalized: neutral wells 0, TNF-alpha wells 100; activation, % at 7.58 µM; hit rate 0.37% among 260,000; AID 686992;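 active = mean E-selectin-positive cell signal at least 10% of the positive control, reached in at least 60% of replicates, without over 20% cell loss; inconclusive = no rule given, readout overlaps actives, possibly toxicity-flagged; inactive = the rest, including those meeting only one limit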
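System: HUVEC / Compound: single concentration / Signal: immunofluorescence imaging / Read-out: percent E-selectin-positive cells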
Starred values were filed as active, the others as inactive; ? = inconclusive; . = no result shown.

SMILES	DENV2 CPE	F508del corr	FGF22 binding	ERAP1 HTS inh	E-selectin induc
Cc1noc(C)c1NC(=O)Nc1ccc2c(c1)CC(=O)N([C@@H](C)CO)C[C@H](C)[C@H](CN(C)C)O2	21*	-1	0	-3	-2
CN(C)S(=O)(=O)c1cccc(C(=O)OCC(=O)NCc2ccc3c(c2)OCO3)c1	-7	2	43*	1	.
COc1cc(C)nc(N2CCC(C(=O)NCC3CCCO3)CC2)n1 (stereo unspecified)	44*	-1	0	2	.
COc1ccc([C@@H]2[C@@H]3C(=O)N(C(C)(C)C)C(=O)[C@@H]3[C@]3(Cc4ccc(Cl)cc4)C(=O)N(c4cccc(C)c4)C(=O)N23)cc1	5	2	1.3*	3	0
CC(C)C[C@@]12C(=O)N(c3cccc(Cl)c3)C(=O)N1[C@H](c1ccc(Cl)cc1)[C@@H]1C(=O)N(C3CCCCC3)C(=O)[C@@H]12	2	2	1.6*	0	0
COc1ccc(NC(=O)CN(C)CC(=O)Nc2ccc(Cl)c(S(=O)(=O)N(C)C)c2)cc1	8	-1	43*	-3	0
Cc1ccccc1NC(=O)CCC(=O)N/N=C/c1ccc(F)cc1	-1	-2	43*	-2	.
Cc1cc(Cl)c2oc(C(=O)N(C)CCCCN3CCOCC3)c(C)c2c1	22*	0	0	3	.
Cc1cc(C(=O)Nc2cccc3c2O[C@H](CN(C)S(=O)(=O)c2ccc(F)cc2)[C@@H](C)CN([C@@H](C)CO)C3=O)n(C)n1	-1	-1	0	-3	-12
CO[C@H]1CN(C)C(=O)c2ccc(NC(=O)Nc3ccccc3)cc2OC[C@H](C)NC[C@H]1C	-8	0	0	0	0
CCCCOc1ccc(CN=C(N)N)cc1Cl	-5	-2	0	2	0
CNC[C@@H]1Oc2ccc(NC(=O)Cc3cn(C)c4ccccc34)cc2C(=O)N([C@@H](C)CO)C[C@@H]1C	.	.	.	.	0
CCCC(=O)N1CC2(CCN(C)CC2)c2c(n(C)c3cc(OC)ccc23)[C@@H]1CO	64*	1	.	.	0
CO[C@H]1CN(C)C(=O)c2ccc(NC(=O)NC(C)C)cc2OC[C@H](C)N(Cc2ccc(-c3ccccn3)cc2)C[C@@H]1C	-2	3	0	4	0
C[C@H](CO)N1C[C@H](C)[C@@H](CN(C)Cc2ccc3c(c2)OCO3)Oc2ccc(NC(=O)CCC(F)(F)F)cc2C1=O	2	2	1	0	0
Clc1ccc(N=c2ssnc2Cl)nc1	1	1	0	-1	0
O=C(O)CCCCCN1C(=O)/C(=C/c2cn(-c3ccccc3)nc2-c2cccs2)SC1=S	-5	6	0	-2	0
CCC(=O)Nc1ccc2c(c1)OC[C@@H](C)N(C(=O)Cc1cccnc1)C[C@@H](C)[C@H](OC)CN(C)C2=O	27*	0	0	0	0
O=C(CNC(=O)c1ccccc1)N/N=C/c1cc(Br)ccc1O	.	1	0	2	.
CN1c2ccc(-c3ccccc3F)cc2[C@H]2[C@H](CCN2C(=O)NC2CCCCC2)[C@H]1CO	-10	-6	.	-3	0
O=[N+]([O-])c1cccc(-c2nc3ccc([N+](=O)[O-])cc3[nH]2)c1	3	8	1	2	2
O=C(CN1C(=O)NC2(CCCCC2)C1=O)N1CCc2ccccc2C1	17	2	0	8	4
C[C@H](CO)N1C[C@H](C)[C@@H](CN(C)Cc2ccc(-c3ccccc3)cc2)Oc2ccc(NC(=O)Nc3ccc4c(c3)OCO4)cc2C1=O	1	1	0	1	11
C[C@H](CO)N1C[C@H](C)[C@@H](CN(C)Cc2ccc(C(=O)O)cc2)Oc2ccc(NC(=O)NC3CCCCC3)cc2C1=O	45*	1	0	-3	1
CCOC(=O)c1cnc2ccc(OCC)cc2c1NCCCN1CCOCC1	-2	.	0	9	.
O=C(Nc1ccc(F)cc1)N1CC(=O)N2[C@H](CO)[C@H](c3ccc(C#Cc4ccc(F)cc4)cc3)[C@@H]2C1	9	1	.	3	0
C=CCOc1ccccc1OCC(O)CNC(C)C (stereo unspecified)	40*	-3	0	-1	0
CCC(C)(C)NC(=O)CN(C(=O)c1csnn1)c1ccccc1-c1ccccc1	0	-2	43*	4	.
O=C(C[C@H]1C=C[C@H](NC(=O)c2cccc(F)c2)[C@@H](CO)O1)NCCN1CCCC1	?	1	0	-4	-1
